Results as given in ChEMBL document CHEMBL3102843, “Synthesis and antifungal activity of substituted 2,4,6-pyrimidinetrione carbaldehyde hydrazones” (Bioorg Med Chem, 2014).
Values after ≈ are worked out from the molar mass of the structure shown. Active and inactive are the calls of the source. Unless noted, the calls are words filed in the database; no cut-off is given here.

Experiments:
Nakaseomyces glabratus [1] = assay: Antifungal activity against Candida glabrata ATCC 48435 at 125 ug/ml after 48 to 72 hrs by broth microdilution method; assay type: functional, organism-based
Method in brief: (§1)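 Broth microdilution per NCCLS. Inocula come from 5–7 colonies on YM agar, suspended in sterile water and adjusted to 0.5 McFarland at 530 nm (stock 1×10⁶–5×10⁶ cells/mL), then diluted 1:50 in HEPES-buffered RPMI 1640. Compounds in DMSO (final ≤1%) are added as a 10-fold dilution into the suspension. Plates run 48–72 h at 35 °C, humid. Growth is scored visually; the endpoint is ≥80% reduction versus drug-free wells.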

Candida albicans [2] = assay: Antifungal activity against Candida albicans ATCC 10231 at 125 ug/ml after 48 to 72 hrs by broth microdilution method; assay type: functional, organism-based; method in brief: as §1
Nakaseomyces glabratus [3] = assay: Antifungal activity against Candida glabrata ATCC 48435 after 48 to 72 hrs by broth microdilution method; assay type: functional
Method in brief: (§2)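 Broth microdilution per NCCLS. Organisms were subcultured on Sabouraud agar. Inoculum was 5–7 colonies from YM agar in sterile water, adjusted to 0.5 McFarland at 530 nm (1–5×10⁶ cells/mL stock), held 30 min at RT, then diluted 1:50 in HEPES-buffered RPMI 1640. DMSO stocks were twofold-diluted, with final DMSO ≤1%. Plates ran 48–72 h at 35 °C, humid. MIC is the lowest concentration giving ≥80% growth reduction vs drug-free wells, scored visually. Fluconazole or amphotericin B ran as drug control.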

Candida albicans [4] = assay: Antifungal activity against Candida albicans ATCC 10231 after 48 to 72 hrs by broth microdilution method; assay type: functional; method in brief: as §2

Structure (SMILES) | Activity (Nakaseomyces glabratus [1]) | Activity (Candida albicans [2]) | MIC80 (Nakaseomyces glabratus [3]) | MIC80 (Candida albicans [4])
CCCCCCCC1C(=O)NC(=O)NC1=O | inactive | inactive | – | –
CC(=O)C1C(=O)NC(=O)N(c2ccccc2)C1=O (stereo not drawn) | inactive | inactive | – | –
O=CC1C(=O)NC(=O)NC1=O | inactive | inactive | – | –
CN1C(=O)C(C(=O)c2ccccc2)C(=O)N(C)C1=O | inactive | inactive | – | –
O=C1NC(=O)C(C(=O)c2cc([N+](=O)[O-])cc([N+](=O)[O-])c2)C(=O)N1 | inactive | inactive | – | –
O=C1NC(=O)N(c2ccccc2)C(=O)C1CC1CCC(O)CC1 (stereo not drawn) | inactive | inactive | – | –
CN(C)c1ccc(CC2(Cc3ccc(N(C)C)cc3)C(=O)NC(=O)NC2=O)cc1 | inactive | inactive | – | –
CN1C(=O)NC(=O)C(C(=O)c2ccccc2)C1=O (stereo not drawn) | inactive | inactive | – | –
CC(=O)C1C(=O)NC(=O)NC1=O | inactive | inactive | – | –
O=C1NC(=O)C(Cc2ccc3ccccc3c2)C(=O)N1 | inactive | inactive | – | –
O=C1NC(=O)C(CCCC2CCCCC2)C(=O)N1 | inactive | inactive | – | –
O=C1NC(=O)C(CC2CCC(O)CC2)C(=O)N1 (stereo not drawn) | inactive | inactive | – | –
O=C1NC(=O)C(C(=O)c2cccc([N+](=O)[O-])c2)C(=O)N1 | inactive | inactive | – | –
COc1ccc(C(=O)C2C(=O)NC(=O)NC2=O)cc1 | inactive | inactive | – | –
CN1C(=O)C(C(=O)c2cccnc2)C(=O)N(C)C1=O | inactive | inactive | – | –
O=C1NC(=O)C(C(=O)c2ccccc2)C(=O)N1 | inactive | inactive | – | –
CN1C(=O)C(C(=O)c2ccc(O)cc2)C(=O)N(C)C1=O | inactive | inactive | – | –
CN1C(=O)NC(=O)C(C=O)C1=O (stereo not drawn) | inactive | inactive | – | –
CN1C(=O)C(CCCc2ccccc2)C(=O)N(C)C1=O | inactive | inactive | – | –
O=C1NC(=O)C(C2CCCCC2)C(=O)N1 | inactive | inactive | – | –

Structure (SMILES) | Activity (Nakaseomyces glabratus [1]) | Activity (Candida albicans [2]) | MIC80 (Nakaseomyces glabratus [3]) | MIC80 (Candida albicans [4])
CN(C)c1ccc(CC2(CCCc3ccccc3)C(=O)NC(=O)NC2=O)cc1 | inactive | inactive | – | –
CC(C)C1C(=O)NC(=O)N(c2ccccc2)C1=O (stereo not drawn) | inactive | inactive | – | –
O=C1NC(=O)C(Cc2ccccc2)(Cc2ccccc2)C(=O)N1 | inactive | inactive | – | –
CCCCN1C(=O)NC(=O)C(C(=O)c2ccc(OC)cc2)C1=O (stereo not drawn) | inactive | inactive | – | –
CN1C(=O)C(C(=O)c2cccc([N+](=O)[O-])c2)C(=O)N(C)C1=O | inactive | inactive | – | –
C/C(=N\NC(=O)c1ccc([N+](=O)[O-])cc1)C1C(=O)N(C)C(=O)N(C)C1=O | – | – | inactive | inactive
CN1C(=O)C(C(=O)c2cc([N+](=O)[O-])cc([N+](=O)[O-])c2)C(=O)N(C)C1=O | inactive | inactive | – | –
CN1C(=O)C(/C=N/c2nnc[nH]2)C(=O)N(C)C1=O | – | – | inactive | inactive
CN1C(=O)C(/C=N/c2ccc(O)cc2)C(=O)N(C)C1=O | – | – | inactive | inactive
COc1ccc(/C(=N\CCCCCC(=O)O)C2C(=O)NC(=O)NC2=O)cc1 | – | – | inactive | inactive
O=C1NC(=O)C(/C=N/C2N=NN=N2)C(=O)N1 | – | – | inactive | inactive
CCCCN1C(=O)NC(=O)C(C(=O)c2ccc(O)cc2)C1=O (stereo not drawn) | inactive | inactive | – | –
COc1cc(OC)c(C=C2C(=O)N(C)C(=O)N(C)C2=O)c(OC)c1 | – | – | inactive | inactive
COc1ccc(C(=O)N/N=C(\C)C2C(=O)N(C)C(=O)N(C)C2=O)cc1 | – | – | inactive | inactive
O=C1NC(=O)C(Cc2ccc(O)cc2)C(=O)N1 | inactive | inactive | – | –
O=C1NC(=O)C(CCCc2ccccc2)C(=O)N1 | inactive | inactive | – | –
C/C(=N\NC(=O)c1ccccc1)C1C(=O)NC(=O)NC1=O | – | – | inactive | inactive
CN1C(=O)C(/C=N/c2ccc([N+](=O)[O-])cc2)C(=O)N(C)C1=O | – | – | inactive | inactive
O=C1NC(=O)C(C(=NNc2ccc(C(=O)O)cc2)C2C(=O)NC(=O)NC2=O)C(=O)N1 | – | – | 125 µg/mL (≈ 300 µM) | inactive
CCCCN1C(=O)NC(=O)C(/C(=N/Nc2ccc([N+](=O)[O-])cc2[N+](=O)[O-])c2ccccc2)C1=O (stereo not drawn) | – | – | inactive | inactive

Structure (SMILES) | Activity (Nakaseomyces glabratus [1]) | Activity (Candida albicans [2]) | MIC80 (Nakaseomyces glabratus [3]) | MIC80 (Candida albicans [4])
COc1ccc(/N=C/C2C(=O)N(C)C(=O)N(C)C2=O)cc1 | – | – | inactive | inactive
CN1C(=O)C(/C=N/c2cccc(O)c2)C(=O)N(C)C1=O | – | – | inactive | inactive
O=C1NC(=O)N(c2ccccc2)C(=O)C1C(=O)c1ccc(O)cc1 (stereo not drawn) | inactive | inactive | – | –
COC(=O)N/N=C(\C)C1C(=O)NC(=O)NC1=O | – | – | inactive | inactive
O=C1NC(=O)C(C(=O)c2ccc([N+](=O)[O-])cc2)C(=O)N1 | inactive | inactive | – | –
COc1ccc(/N=C(\C)C2C(=O)NC(=O)NC2=O)cc1 | – | – | inactive | inactive
CN1C(=O)C(/C=N/NS(=O)(=O)c2ccccc2)C(=O)N(C)C1=O | – | – | inactive | inactive
C/C(=N\c1ccc(O)cc1)C1C(=O)N(C)C(=O)N(C)C1=O | – | – | inactive | inactive
COC(=O)N/N=C(\C)C1C(=O)N(C)C(=O)N(C)C1=O | – | – | inactive | inactive
C/C(=N\Nc1ccc([N+](=O)[O-])cc1)C1C(=O)NC(=O)N(c2ccccc2)C1=O (stereo not drawn) | – | – | 16 µg/mL (≈ 42 µM) | 31.5 µg/mL (≈ 82.6 µM)
O=C1NC(=O)C(=Cc2ccco2)C(=O)N1 | – | – | inactive | inactive
COC(=O)N/N=C/C1C(=O)N(C)C(=O)N(C)C1=O | – | – | inactive | inactive
CN1C(=O)C(/C(=N/Nc2ccc(C(=O)O)cc2)c2ccccc2)C(=O)N(C)C1=O | – | – | inactive | inactive
Cc1ccc(S(=O)(=O)N/N=C/C2C(=O)N(C)C(=O)N(C)C2=O)cc1 | – | – | inactive | inactive
N/N=C/C1C(=O)NC(=O)NC1=O | – | – | 16 µg/mL (≈ 94 µM) | 125 µg/mL (≈ 735 µM)
O=C1NC(=O)C(/C=N/c2ccc(-c3ccccc3)cc2)C(=O)N1 | – | – | inactive | inactive
O=C1NC(=O)C(/C=N/NS(=O)(=O)c2ccccc2)C(=O)N1 | – | – | inactive | inactive
CN1C(=O)C(/C=N/n2cnnc2)C(=O)N(C)C1=O | – | – | inactive | inactive
CN1C(=O)C(=C/C=C/c2ccccc2)C(=O)N(C)C1=O | – | – | 125 µg/mL (≈ 462 µM) | 62 µg/mL (≈ 229 µM)
